UCH37 inh = inhibitors of human UCH37 deubiquitinase, primary screen, biochemical, Ub-AMC cleavage, fluorescence; Ubiquitin carboxyl-terminal hydrolase isozyme L5 (Homo sapiens), Q9Y5K5; purified proteasome/UCH37; inhibition, % (concentration not given with the values); 330,000 tested, 0.33% active; AID 588478, 2011;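 active means mean inhibition over replicate wells above about 20%, limit read from the data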;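 further: 0% = compound-free wells with enzyme and 100% = wells lacking proteasome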
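Test system – human UCH37 enzyme supplied as purified proteasome complex · Incubation – 30 min preincubation with enzyme, 25 min cleavage at room temperature · Detection – AMC fluorescence from Ub-AMC cleavage, excitation 355 nm, emission 460 nm · Benchmarks – no-proteasome wells (full inhibition) and compound-free wells (no inhibition)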
SENP8 block-1 = human SENP8 protease inhibitors, primary screen, biochemical, fluorescence, Nedd8 protein substrate, uHTS | 360,000 tested, 0.64% active | recombinant SENP8 | AID 602440, 2012 | inhibition, % at 20 µM | Sentrin-specific protease 8 (Homo sapiens), Q96LD8; in the data active means inhibition mostly above about 40%, no sharp cut-off; inactive means mostly below about 27%
SENP6 block = SENP6 protease inhibitors, primary screen, biochemical, luminescence, uHTS | Recombinant SENP6 catalytic domain, aminoluciferin luminescence | inhibition, % at 10 µM | Sentrin-specific protease 6 (Homo sapiens), Q9GZR1 | 330,000 tested, 1.8% active;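 active means inhibition above about 50% at the single tested dose, limit read from the data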;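 further: plate controls were DMSO wells with enzyme for no effect and DMSO wells lacking enzyme for full effect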
Target sequence (Q9GZR1 628-1112 limits assumed): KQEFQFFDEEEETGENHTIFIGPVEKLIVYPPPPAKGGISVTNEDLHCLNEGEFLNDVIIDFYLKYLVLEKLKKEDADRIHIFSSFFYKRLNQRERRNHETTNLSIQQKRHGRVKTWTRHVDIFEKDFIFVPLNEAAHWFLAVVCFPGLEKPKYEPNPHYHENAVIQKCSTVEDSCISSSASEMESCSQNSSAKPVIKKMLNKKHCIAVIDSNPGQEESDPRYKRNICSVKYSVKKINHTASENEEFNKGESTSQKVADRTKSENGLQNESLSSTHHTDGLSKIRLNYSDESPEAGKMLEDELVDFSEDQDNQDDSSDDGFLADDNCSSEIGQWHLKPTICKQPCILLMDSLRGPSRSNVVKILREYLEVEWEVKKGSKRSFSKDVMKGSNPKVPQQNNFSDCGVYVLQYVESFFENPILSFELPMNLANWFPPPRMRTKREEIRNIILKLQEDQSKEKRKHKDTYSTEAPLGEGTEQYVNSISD
SENP1 FRET inh = human SENP1 catalytic domain inhibitors, primary screen, biochemical, FRET, uHTS. Sentrin-specific protease 1 (Homo sapiens), Q9P0U3. recombinant SENP1 catalytic domain, CyPet-SUMO1-YPet FRET cleavage. inhibition, % at 10 µM. 360,000 tested, 0.21% active. AID 624204, 2012;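 active means inhibition at least 30% at 10 µM, raw YFP signal under a set limit, fluorescence ratio 0.5 to 1.5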;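 further: 0% = enzyme with DMSO and 100% = no enzyme wells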
Target sequence (Q9P0U3 419-644 limits assumed): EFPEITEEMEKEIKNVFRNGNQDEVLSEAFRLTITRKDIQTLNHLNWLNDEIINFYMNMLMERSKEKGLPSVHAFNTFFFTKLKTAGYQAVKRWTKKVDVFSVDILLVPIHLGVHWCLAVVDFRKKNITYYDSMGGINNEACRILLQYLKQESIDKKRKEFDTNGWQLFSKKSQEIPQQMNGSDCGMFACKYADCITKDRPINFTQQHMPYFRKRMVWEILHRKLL
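Test system: hSENP1 catalytic domain, recombinant; Amount: 20 pM final SENP1 enzyme; Medium: Tris pH 8 buffer plus EDTA, NaCl, BME, BSA, NP40, catalase; Schedule: 50 min enzyme reaction, room temperature, light-protected; Technique: FRET fluorescence in CFP and YFP emission channels; Controls: no-enzyme wells low, DMSO-plus-enzyme wells high control.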
SENP8 block-2 = SENP8 protease inhibitors, primary screen, biochemical, luminescence | 330,000 tested, 1.2% active | Sentrin-specific protease 8 (Homo sapiens), Q96LD8 | purified SENP8, Z-RLRGG-aminoluciferin cleavage | AID 2540, 2010 | inhibition, % at 10 µM; in the data active means inhibition above about 50%
SENP7 inh = SENP7 protease inhibitors, primary screen, biochemical, luminescence, uHTS; inhibition, % at 5 µM; Sentrin-specific protease 7 (Homo sapiens), Q9BQF6; 330,000 tested, 1.5% active; recombinant SENP7, Z-RLRGG-aminoluciferin luminescence, 40 min; AID 434973, 2010;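 active means inhibition above about 50% at the single test dose, limit read from the data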;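 further: plate controls were DMSO with enzyme for no effect and no enzyme buffer wells for full effect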
SENP8 conf = SENP8 protease inhibitors, retest, confirmation, biochemical, luminescence, single concentration. inhibition, % at 12.5 µM. AID 488912, 2010. Recombinant SENP8, Z-RLRGG-aminoluciferin luminescence, 60 min. shares compounds with SENP7 inh. 6,200 tested, 40% active;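 active means mean inhibition across replicates above about 50%, limit read from the data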
SENP6 confirm = SENP6 protease inhibitors, confirmation, biochemical, luminescence, single concentration; shares compounds with SENP7 inh; recombinant SENP6, Z-RLRGG-aminoluciferin luminescence; inhibition, % at 12.5 µM; 6,200 tested, 58% active; AID 488915, 2010
SENP7 conf = SENP7 protease inhibitors, retest, confirmation, biochemical, luminescence, single concentration. shares compounds with SENP7 inh. recombinant SENP7, Z-RLRGG-aminoluciferin luminescence, 40 min. AID 488917, 2010. inhibition, % at 12.5 µM. 6,200 tested, 69% active
Casp3 SENP sel = caspase-3 protease inhibitors, confirmation, selectivity assay for SENP inhibitor project, biochemical, single concentration. AID 488918, 2010. 6,200 tested, 60% active. inhibition, % at 12.5 µM. purified caspase-3, Z-DEVD-aminoluciferin luminescence, 60 min. shares compounds with SENP7 inh;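 active means mean inhibition above about 50%, limit read from the data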;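 further: plate controls were enzyme with DMSO for no effect and wells without caspase-3 for full effect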
Luc interf = counter-screen for SENP inhibitors: luminescence interference. shares compounds with SENP7 inh. Pre-incubated SENP8/Z-RLRGG-aminoluciferin, luciferase luminescence interference. inhibition, % at 12.5 µM. 6,200 tested, 39% active;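 active means mean inhibition above about 50% when retested at one dose, limit read from the data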;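 further: plate controls were DMSO wells with completed reaction for no effect and substrate without enzyme for full effect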
The depositor's hits bear a star. Compounds with a hit are over-represented: about 2.6% of the library has one in this group of screens.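 How the source made its calls, unless noted: active means mean inhibition above about 50% in the one-dose retest (limit read from the data); inactive means the rest.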

How did O=C1c2ccccc2-c2nc3ccccc3cc21 do in these assays?
UCH37 inh: 2.3; SENP8 block-1: 14.3; SENP6 block: 90.8*; SENP1 FRET inh: -1.8; SENP8 block-2: 86.0*; SENP7 inh: 90.0*; SENP8 conf: 0.1; SENP6 confirm: 87.9*; SENP7 conf: 99.3*; Casp3 SENP sel: 86.0*; Luc interf: 69.9*

Results for COc1ccc(NCc2nnc(SCC(=O)Nc3ccc(OC)cc3)n2C)cc1 ?
UCH37 inh: -1.0; SENP8 block-1: 37.0; SENP6 block: 4.6; SENP1 FRET inh: 0.7; SENP8 block-2: -5.1; SENP7 inh: -8.5

What do the screens show for `O=[N+]([O-])c1cccnc1NCCNc1ncc(C(F)(F)F)cc1Cl`?
UCH37 inh: 2.5; SENP8 block-1: 26.3; SENP6 block: 66.9*; SENP1 FRET inh: -14.1; SENP8 block-2: 35.8; SENP7 inh: 57.9*; SENP8 conf: 59.6*; SENP6 confirm: 56.2*; SENP7 conf: 82.8*; Casp3 SENP sel: 36.7; Luc interf: 47.0

How did Cc1ccc(NC(=O)c2cc3ccccc3oc2=O)cc1S(=O)(=O)N(C)C do in these assays?
UCH37 inh: 3.1; SENP8 block-1: 8.9; SENP6 block: 35.6; SENP1 FRET inh: -0.3; SENP8 block-2: 24.7; SENP7 inh: 73.1*; SENP8 conf: 22.1; SENP6 confirm: 24.7; SENP7 conf: 16.9; Casp3 SENP sel: 38.7; Luc interf: 6.8

Results for O=c1c(=Cc2cccnc2)sc2nc3ccccc3n12 ?
UCH37 inh: -4.6

What do the screens show for `CN(C)c1ccc(C=NS(=O)(=O)c2ccccc2)cc1`?
UCH37 inh: -19.7

What do the screens show for `Cc1cn2nc(N)c3ccccc3c2n1`?
UCH37 inh: -121.0; SENP8 block-1: inactive; SENP6 block: -3.4; SENP1 FRET inh: -1.0; SENP8 block-2: -1.9; SENP7 inh: -4.0

Results for CCNC(=O)O/N=C(\C)c1sc(-c2ccc(Cl)cc2)nc1C ?
SENP8 block-1: -2.7; SENP6 block: 92.1*; SENP1 FRET inh: 0.8; SENP8 block-2: 88.9*; SENP7 inh: 91.1*; SENP8 conf: 79.2*; SENP6 confirm: 79.2*; SENP7 conf: 95.0*; Casp3 SENP sel: 81.5*; Luc interf: 66.5*

Results for C/C(C=NNC(=O)CSc1nnc(SCc2ccc(C)cc2)s1)=C/c1ccco1 ?
UCH37 inh: 4.4

Results for O=C(NN=C1CCCC1)c1n[nH]c2c1CCCC2 ?
UCH37 inh: 4.4; SENP8 block-1: 16.2; SENP6 block: 68.1*; SENP1 FRET inh: 1.6; SENP8 block-2: 39.4; SENP7 inh: 44.6; SENP8 conf: 57.9*; SENP6 confirm: 67.6*; SENP7 conf: 87.4*; Casp3 SENP sel: 90.0*; Luc interf: 50.8*

How did c1csc(-c2nnc(-c3ccc(N4CCOCC4)cc3)o2)c1 do in these assays?
UCH37 inh: -79.7; SENP8 block-1: -280.9; SENP6 block: 58.9*; SENP1 FRET inh: -11.0; SENP8 block-2: 11.0; SENP7 inh: 52.1*; SENP8 conf: -11.6; SENP6 confirm: -2.3; SENP7 conf: 29.6; Casp3 SENP sel: 32.1; Luc interf: 15.9

How did COc1ccc(OCC(=O)Nc2cccc(-c3nc4ccccc4[nH]3)c2)cc1 do in these assays?
UCH37 inh: 1.1; SENP8 block-1: -20.5; SENP6 block: 74.4*; SENP1 FRET inh: 0.0; SENP8 block-2: 61.4*; SENP7 inh: 75.5*; SENP8 conf: 76.7*; SENP6 confirm: 75.7*; SENP7 conf: 92.4*; Casp3 SENP sel: 58.1*; Luc interf: 78.8*

How did Clc1ccc(OCc2cc(-c3ccccc3)no2)c(Cl)c1 do in these assays?
UCH37 inh: 2.7; SENP8 block-1: 5.2; SENP6 block: 83.8*; SENP1 FRET inh: 1.2; SENP8 block-2: 81.5*; SENP7 inh: 3.0; SENP8 conf: 9.6; SENP6 confirm: 17.8; SENP7 conf: 17.7; Casp3 SENP sel: 48.8; Luc interf: 0.8

What do the screens show for `CC(=NNc1nc2ccccc2s1)c1ncccn1`?
SENP8 block-1: 17.5; SENP1 FRET inh: 2.7

How did CCOc1ccc(CC(=O)NN=Cc2cccnc2)cc1OCC do in these assays?
UCH37 inh: -0.2

Results for C=CCOc1ccc2ccccc2c1C=NO ?
UCH37 inh: -1.7

Results for O=C(Oc1ccc(/C=N/O)cc1)c1ccccc1 ?
SENP8 block-1: 3.4; SENP6 block: 78.2*; SENP1 FRET inh: 3.0; SENP8 block-2: 45.4; SENP7 inh: 80.0*; SENP8 conf: 66.2*; SENP6 confirm: 64.8*; SENP7 conf: 89.4*; Casp3 SENP sel: 71.9*; Luc interf: 79.3*

How did O=C(c1ccccc1)N1CCN(C(=O)c2cccnc2)CC1 do in these assays?
UCH37 inh: 2.7; SENP8 block-1: 7.5; SENP6 block: 2.4; SENP1 FRET inh: 1.3; SENP8 block-2: 9.3; SENP7 inh: -3.5
